The subject of data set [1] is Candida albicans. Description: Antifungal activity against Fluconazole resistant Candida albicans isolate 17 at 168.9 uM after 48 hrs by CLSI method. It is filed as functional, organism-based. In outline:
(§1)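 Candida in CLSI broth microdilution. Saline colony suspension set to 1.5 × 10³ CFU/ml (final) in MOPS-buffered RPMI 1640, pH 7.0. Test agent given as twofold serial dilutions in 20% DMSO-saline, duplicate wells. 35°C for 48 h. Growth read as OD530 before and after incubation. Percent inhibition scored at the highest test concentration.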

Data set [2] has as its system Aspergillus fumigatus. Put plainly: Antifungal activity against Aspergillus fumigatus ATCC 90906 at 168.9 uM after 48 hrs by CLSI method. It is filed as functional, organism-based.
The test system of data set [3] is Trichophyton mentagrophytes. Put plainly: Antifungal activity against Trichophyton mentagrophytes ATCC 9533 at 168.9 uM after 5 days by CLSI method. The format is functional, organism-based.
Data set [4] has as its system Cryptococcus neoformans. Put plainly: Antifungal activity against Cryptococcus neoformans ATCC 66031 at 168.9 uM after 72 hrs by CLSI method. It is filed as functional, organism-based. In outline:
(§2)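 SD broth replaced RPMI because growth in RPMI was poor; other CLSI conditions were kept. Inoculum was 1.5 × 10³ CFU/ml from colonies on SD agar, checked by plating. Twofold serial dilutions (11 concentrations) in 20% DMSO-saline were tested in duplicate. OD530 was read before and after incubation at 35°C for 72 h. Percent growth gave IC50; the MIC is the lowest concentration with no detectable growth.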

The subject of data set [5] is Aspergillus niger. Put plainly: Antifungal activity against Aspergillus niger ATCC 16404 at 168.9 uM after 48 hrs by CLSI method. It is filed as functional, organism-based.
The test system of data set [6] is Trichophyton mentagrophytes. Put plainly: Antifungal activity against Trichophyton mentagrophytes ATCC MYA-4439 at 168.9 uM after 5 days by CLSI method. The format is functional, organism-based.
For data set [7], the system named is Nakaseomyces glabratus. Put plainly: Antifungal activity against Candida glabrata ATCC 90030 at 9.4 uM after 48 hrs by CLSI method. It is filed as functional, organism-based. In outline:
as §1

Data set [8] concerns Trichophyton rubrum. Description: Antifungal activity against Trichophyton rubrum ATCC MYA-4438 at 9.4 uM after 5 days by CLSI method. It is filed as functional, organism-based. In outline: (§3)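 Trichophyton growth scraped from 1–6-week potato dextrose slants and filtered through Miracloth. Inoculum 2.7 × 10⁴ CFU/ml (final) in 5% Alamar blue-RPMI 1640 buffered with MOPS, pH 7.0. Duplicate twofold dilutions from 20% DMSO-saline. Incubated 35°C for 5 days. Fluorescence read at 544 nm excitation, 590 nm emission. Inhibition assessed at the highest test concentration.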

Data set [9] has as its system Candida albicans. Put plainly: Antifungal activity against Candida albicans ATCC 14053 at 9.4 uM after 48 hrs by CLSI method. The format is functional, organism-based. The method in brief: as §1
Data set [10] relates to Candida albicans. Description: Antifungal activity against Fluconazole resistant Candida albicans isolate 17 at 9.4 uM after 48 hrs by CLSI method. The format is functional, organism-based. In outline: as §1
Data set [11] concerns Trichophyton rubrum. Put plainly: Antifungal activity against Trichophyton rubrum ATCC 10218 at 9.4 uM after 5 days by CLSI method. It is filed as functional, organism-based. The method in brief: as §3
For data set [12], the system named is Candida albicans. Description: Antifungal activity against Candida albicans ATCC 200955 at 9.4 uM after 48 hrs by CLSI method. It is filed as functional, organism-based. In outline:
as §1

Data set [13] concerns Candida albicans. Put plainly: Antifungal activity against Candida albicans ATCC 90028 at 9.4 uM after 48 hrs by CLSI method. It is filed as functional, organism-based. The method in brief: as §1
Data set [14] relates to Pichia kudriavzevii. Description: Antifungal activity against Candida krusei ATCC 6258 at 9.4 uM after 48 hrs by CLSI method. It is filed as functional, organism-based. In outline: as §1
For data set [15], the system named is Candida parapsilosis. Description: Antifungal activity against Candida parapsilosis ATCC 22019 at 9.4 uM after 48 hrs by CLSI method. The format is functional, organism-based. In outline:
as §1

The test system of data set [16] is Aspergillus niger. Description: Antifungal activity against Aspergillus niger ATCC 16404 at 187.7 uM after 48 hrs by CLSI method. It is filed as functional, organism-based.
Data set [17] relates to Pichia kudriavzevii. Description: Antifungal activity against Candida krusei ATCC 6258 at 187.7 uM after 48 hrs by CLSI method. The format is functional, organism-based. In outline:
(§4)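 Yeast suspensions made from 3-5 colonies off 24-72 h SD agar plates in saline. They were diluted by OD630 standard curve in RPMI 1640 (0.2% dextrose, 0.03% glutamine, 0.165 M MOPS, pH 7.0) to 1.5 × 10³ CFU/ml. Twofold dilutions (11 concentrations, 20% DMSO-saline) run in duplicate. OD530 read before and after 35°C, 48 h. Line values are top test concentrations; no-growth endpoints give MIC/MFC.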

The next data set has as its system Aspergillus flavus. Description: Antifungal activity against Aspergillus flavus ATCC 204304 at 187.7 uM after 48 hrs by CLSI method. The format is functional, organism-based.
Data set [18] deals with Candida albicans. Put plainly: Antifungal activity against Candida albicans ATCC 60193 at 187.7 uM after 48 hrs by CLSI method. The format is functional, organism-based. The method in brief:
(§5)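 Candida inocula came from 24–72-h SD agar colonies suspended in saline. They were diluted by OD630 standard curve into RPMI 1640 (0.2% dextrose, 0.03% glutamine, 0.165 M MOPS, pH 7.0) to 1.5 × 10³ CFU/ml. Compounds were run as 11 twofold dilutions in 20% DMSO-saline, in duplicate, at 35°C for 48 h, with OD530 read before and after. Percent growth at the top concentration, IC50, MIC, and MFC (SD agar plating) were derived.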

The subject of data set [19] is Candida albicans. Put plainly: Antifungal activity against Candida albicans ATCC 14053 at 187.7 uM after 48 hrs by CLSI method. The format is functional, organism-based.
In data set [20] the test system is Cryptococcus neoformans. Description: Antifungal activity against Cryptococcus neoformans ATCC 66031 at 187.7 uM after 72 hrs by CLSI method. The format is functional, organism-based. The method in brief: as §2
The test system of data set [21] is Candida albicans. Description: Antifungal activity against Fluconazole resistant Candida albicans isolate 17 at 169.8 uM after 48 hrs by CLSI method. It is filed as functional, organism-based. In outline: as §1
In data set [22] the test system is Aspergillus fumigatus. Put plainly: Antifungal activity against Aspergillus fumigatus ATCC 90906 at 169.8 uM after 48 hrs by CLSI method. It is filed as functional, organism-based.
Data set [23] concerns Candida parapsilosis. Put plainly: Antifungal activity against Candida parapsilosis ATCC 22019 at 169.8 uM after 48 hrs by CLSI method. The format is functional, organism-based. The method in brief:
as §4

Data set [24] relates to Cryptococcus neoformans. Put plainly: Antifungal activity against Cryptococcus neoformans ATCC 90113 at 169.8 uM after 72 hrs by CLSI method. The format is functional, organism-based. In outline: as §2
Data set [25] relates to Candida albicans. Put plainly: Antifungal activity against Fluconazole resistant Candida albicans isolate 1 at 169.8 uM after 48 hrs by CLSI method. The format is functional, organism-based. In outline:
as §1

The subject of data set [26] is Candida albicans. Put plainly: Antifungal activity against Candida albicans ATCC 60193 at 169.8 uM after 48 hrs by CLSI method. The format is functional, organism-based. In outline: as §5
For data set [27], the system named is Nakaseomyces glabratus. Description: Antifungal activity against Candida glabrata ATCC 90030 at 169.8 uM after 48 hrs by CLSI method. The format is functional, organism-based. The method in brief:
as §5

In another data set the test system is Mus musculus. Description: Toxicity in mouse up to 34 umol/kg/day, ip for 3 days. It is filed as organism-based. The conditions noted are these: in vivo, 72 h.
In another data set the test system is Candida tropicalis. Put plainly: Antifungal activity against Candida tropicalis ATCC 750 at 169.8 uM after 48 hrs by CLSI method. The format is functional, organism-based. The method in brief: as §4
Data set [28] concerns Cryptococcus neoformans. Put plainly: Antifungal activity against Cryptococcus neoformans ATCC 90113 at 198.1 uM after 72 hrs by CLSI method. It is filed as functional, organism-based.
The subject of data set [29] is Candida albicans. Description: Antifungal activity against Candida albicans ATCC 14053 at 198.1 uM after 48 hrs by CLSI method. It is filed as functional, organism-based.
The test system of data set [30] is Aspergillus niger. Description: Antifungal activity against Aspergillus niger ATCC 16404 at 198.1 uM after 48 hrs by CLSI method. The format is functional, organism-based.
In data set [31] the test system is Nakaseomyces glabratus. Description: Antifungal activity against Candida glabrata ATCC 90030 at 198.1 uM after 48 hrs by CLSI method. The format is functional, organism-based. The method in brief:
as §5

Activity calls are given as the source filed them. The rule behind the calls is not given here.

As for `CCCCCC#CCC#CCC#CCC#CCCCC(=O)O`, the result (in the data set with Candida albicans [1]; with Aspergillus fumigatus [2]; in [3]; with Cryptococcus neoformans [4]; with Aspergillus niger [5]; in data set [6]) was inactive.
As for `CC(=O)N1CCN(c2ccc(OCC3COC(Cn4ccnc4)(c4ccc(Cl)cc4Cl)O3)cc2)CC1` (centres undefined) [KETOCONAZOLE], the result in the data set on Nakaseomyces glabratus [7], in the data set with Trichophyton rubrum [8], in the data set on Candida albicans [9], in the data set with Candida albicans [10], with Trichophyton rubrum [11] and in the data set with Candida albicans [12] was inactive. In addition, the outcome in the data set on Candida albicans [13], in the data set on Pichia kudriavzevii [14] and in the data set with Candida parapsilosis [15] was inactive.
Turning to `CCCCCCCCCCC#CCCCCC(=O)O`, the result in the data set with Aspergillus niger [16], with Pichia kudriavzevii [17], in the data set with Aspergillus flavus, in the data set on Candida albicans [18], with Candida albicans [19] and with Cryptococcus neoformans [20] was inactive.
Turning to `CCCCCCCCCCCCC#CCCCCC(=O)O` [6-NONADECYNOIC ACID], the result in the data set with Candida albicans [21], with Aspergillus fumigatus [22], in the data set with Candida parapsilosis [23], in the data set on Cryptococcus neoformans [24], with Candida albicans [25] and in the data set on Candida albicans [26] was inactive. The result with Nakaseomyces glabratus [27] and in the data set on Candida tropicalis was inactive. Besides, the Activity entry in the data set with Mus musculus is reported as “Non-toxic”.
As for `CCCCCCCCCC#CCCCCC(=O)O`, the result in the data set on Cryptococcus neoformans [28], in the data set on Candida albicans [29], in the data set on Aspergillus niger [30] and in the data set with Nakaseomyces glabratus [31] was inactive.
